Measured values published in the array DNA melting data of Ke et al. (doi:10.1101/2024.01.08.574731).

Assays:
[1] = folding enthalpy; higher = less favourable; fluorescence melt of hairpins on a sequencing array, two-state fit; details: sodium 0.088 M
Summary of the method: (§1)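 Library hairpins on a sequenced MiSeq flow cell carried annealed Cy3 and quencher oligos, and their Cy3 fluorescence was imaged in 50 mM Na-HEPES pH 8.0 with 25 mM NaCl, in 2.5 °C steps up to 60 °C. Signals were normalised to Cy3 before quenching and to control constructs. Melting temperature and folding enthalpy were obtained from bootstrapped two-state fits, combined by inverse-variance weighting across four replicates, and the fitted temperatures were then raised by 9.35 °C to match UV melts.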

[2] = melting temperature; fluorescence melt of hairpins on a sequencing array, two-state fit, raised by 9.35 °C to match UV melts; details: sodium 0.088 M
Summary of the method: as §1

Row | Sequence | folding enthalpy [1] | Tm [2]
1 | GGGACACGAAAGTGCCC (((.(((....)))))) | -24.1 kcal/mol | 60.9 °C
2 | GGGACAGAAATGTCCC ((((((....)))))) | -29.3 kcal/mol | 64.1 °C
3 | GGGACCGAAAGGTATCCC ((((((....)))..))) | -18.1 kcal/mol | 47.7 °C
4 | GGGACCGAAAGGTGCCC ((((((....))).))) | -17.7 kcal/mol | 61 °C
5 | GGGACCGAAAGGTGGCCC ((((((....)))..))) | -19 kcal/mol | 45.5 °C
6 | GGGACCGAAAGGTTCCC ((((((....))).))) | -26.7 kcal/mol | 60.4 °C
7 | GGGACGCCGAAAGGCCCC (((..(((....)))))) | -13.7 kcal/mol | 45.4 °C
8 | GGGACGGGAAACCGTCTC (.(((((....))))).) | -20.2 kcal/mol | 56.5 °C
9 | GGGACTCCGAAAGGACCC (((..(((....)))))) | -16 kcal/mol | 41.5 °C
10 | GGGACTGAAAAGTCCC ((((((....)))))) | -33.7 kcal/mol | 68.3 °C
11 | GGGACTGGAAACAGTCCC (((((((....))))))) | -37.8 kcal/mol | 69 °C
12 | GGGACTGGAAACGGTCCC (((((.(....).))))) | -44.6 kcal/mol | 57.6 °C
13 | GGGACTGGAAACGGTCTC (.(((.(....).))).) | -23.1 kcal/mol | 37.4 °C
14 | GGGAGACGAAAGTCCCCC (((.(((....))).))) | -28.8 kcal/mol | 58.8 °C
15 | GGGAGAGGAAACTCTTCC ((.((((....)))).)) | -30.7 kcal/mol | 45.5 °C
16 | GGGAGCACGAAAGTGCCC (((..(((....)))))) | -10.6 kcal/mol | 59.1 °C
17 | GGGAGCGAAAGCTAGCCC ((((((....)))..))) | -14.2 kcal/mol | 42.7 °C
18 | GGGAGCGAAAGCTCGCCC ((((((....)))..))) | -11.6 kcal/mol | 52.7 °C
19 | GGGAGCGAAAGCTGTCCC ((((((....)))..))) | -17.2 kcal/mol | 45.6 °C
20 | GGGAGCGAAAGCTTGCCC ((((((....)))..))) | -12.2 kcal/mol | 39.4 °C
21 | GGGAGGAAACTCCC (((((....))))) | -33.5 kcal/mol | 56 °C
22 | GGGAGGCCGAAAGGCCCC (((..(((....)))))) | -9.7 kcal/mol | 56.6 °C
23 | GGGAGTACGAAAGTACCC (((..(((....)))))) | -13.1 kcal/mol | 51.3 °C

Row | Sequence | folding enthalpy [1] | Tm [2]
24 | GGGAGTCGAAAGACCCCC (((.(((....))).))) | -37.3 kcal/mol | 59.3 °C
25 | GGGAGTGGAAACGCTCCC (((((.(....).))))) | -38.9 kcal/mol | 58 °C
26 | GGGAGTGGAAACGTTCCC ((((..(....)..)))) | -16.5 kcal/mol | 36.2 °C
27 | GGGAGTTCGAAAGAACCC (((..(((....)))))) | -18.2 kcal/mol | 47.9 °C
28 | GGGATACGAAAGTACCC (((.(((....)))))) | -27.4 kcal/mol | 51.2 °C
29 | GGGATAGGAAACTATCCC (((((((....))))))) | -42.8 kcal/mol | 59.2 °C
30 | GGGATAGGAAACTGTCCC ((((.((....)).)))) | -35.9 kcal/mol | 49.4 °C
31 | GGGATCACGAAAGTGCCC (((..(((....)))))) | -15.3 kcal/mol | 39.3 °C
32 | GGGATCGAAAGATAACCC ((((((....)))..))) | -19.4 kcal/mol | 34.9 °C
33 | GGGATCGAAAGATCACCC ((((((....)))..))) | -13.4 kcal/mol | 51.1 °C
34 | GGGATCGAAAGATGCCC ((((((....))).))) | -46.8 kcal/mol | 50.3 °C
35 | GGGATCGAAAGATGGCCC ((((((....)))..))) | -13.8 kcal/mol | 33.5 °C
36 | GGGATCGCGAAAGCGCCC (((..(((....)))))) | -13.8 kcal/mol | 40.6 °C
37 | GGGATCGGAAACGGTCCC ((((.((....)).)))) | -47.5 kcal/mol | 57.8 °C
38 | GGGATGGCGAAAGCCCCC (((..(((....)))))) | -15.7 kcal/mol | 47.3 °C
39 | GGGATGGGAAACCATCTC (.(((((....))))).) | -24.5 kcal/mol | 49.9 °C
40 | GGGATGGGAAACCGTCCC ((((.((....)).)))) | -50.5 kcal/mol | 56.5 °C
41 | GGGATTCCGAAAGGACCC (((..(((....)))))) | -16 kcal/mol | 40.3 °C
42 | GGGATTCGAAAGAAGCCC (((.(((....))).))) | -34.7 kcal/mol | 63.5 °C
43 | GGGATTGGAAACAACCCC (((.(((....))).))) | -28 kcal/mol | 42.4 °C
44 | GGGATTGGAAACAGTCCC ((((.((....)).)))) | -31.5 kcal/mol | 48.8 °C
45 | GGGCAAGGAAACTTACCC (((.(((....))).))) | -29.2 kcal/mol | 38.9 °C
46 | GGGCACACGAAAGTGCCC (((..(((....)))))) | -30.4 kcal/mol | 67.3 °C

Row | Sequence | folding enthalpy [1] | Tm [2]
47 | GGGCACGAAAGTGACCC ((((((....))).))) | -13.2 kcal/mol | 66.8 °C
48 | GGGCACGAAAGTGACCCC ((((((....)))..))) | -10.3 kcal/mol | 68.5 °C
49 | GGGCACGAAAGTGAGCCC ((((((....)))..))) | -32.9 kcal/mol | 56.7 °C
50 | GGGCACGAAAGTGCTCCC ((((((....)))..))) | -9.92 kcal/mol | 53.1 °C
51 | GGGCACGAAAGTGTCCC ((((((....))).))) | -16.5 kcal/mol | 65.1 °C
52 | GGGCACGAAAGTGTCCCC ((((((....)))..))) | -12 kcal/mol | 65.1 °C
53 | GGGCAGGCGAAAGCCCCC (((..(((....)))))) | -14.5 kcal/mol | 46 °C
54 | GGGCAGGGAAACCCACCC (((..((....))..))) | -24.5 kcal/mol | 34.8 °C
55 | GGGCAGGGAAACTTGCCC (((((.(....).))))) | -47.7 kcal/mol | 55.9 °C
56 | GGGCAGTCGAAAGACCCC (((..(((....)))))) | -21.6 kcal/mol | 41.7 °C
57 | GGGCATCGAAAGATTCCC (((.(((....))).))) | -27.7 kcal/mol | 47.5 °C
58 | GGGCATTCGAAAGAACCC (((..(((....)))))) | -14.2 kcal/mol | 29.5 °C
59 | GGGCCAACGAAAGTTCCC (((..(((....)))))) | -14.4 kcal/mol | 30.4 °C
60 | GGGCCACGAAAGTGACCC (((.(((....))).))) | -40.5 kcal/mol | 64.4 °C
61 | GGGCCAGGAAACCAGCCC ((((..(....)..)))) | -26.8 kcal/mol | 43.9 °C
62 | GGGCCAGGAAACTGGTCC ((.((((....)))).)) | -35 kcal/mol | 61.9 °C
63 | GGGCCCCGAAAGGGTCCC (((.(((....))).))) | -27.4 kcal/mol | 65.2 °C
64 | GGGCCCGAAAGGGTACCC ((((((....)))..))) | -15.1 kcal/mol | 57.3 °C
65 | GGGCCGGCGAAAGCCCCC (((..(((....)))))) | -11.2 kcal/mol | 51 °C
66 | GGGCCTCGAAAGAGTCCC (((.(((....))).))) | -40.7 kcal/mol | 54.2 °C
67 | GGGCGACCGAAAGGTCCC (((..(((....)))))) | -13 kcal/mol | 49.8 °C
68 | GGGCGAGGAAACTCACCC (((.(((....))).))) | -41 kcal/mol | 49.6 °C
69 | GGGCGCGGAAACACGCCC (((((.(....).))))) | -34 kcal/mol | 66.5 °C

Row | Sequence | folding enthalpy [1] | Tm [2]
70 | GGGCGCGGAAACGCACCC (((.(((....))).))) | -43.8 kcal/mol | 62.6 °C
71 | GGGCGGACGAAAGTCCCC (((..(((....)))))) | -13.8 kcal/mol | 50.6 °C
72 | GGGCGGCCGAAAGGCCCC (((..(((....)))))) | -10.4 kcal/mol | 57.1 °C
73 | GGGCGGCGAAAGCCACCC (((.(((....))).))) | -26.3 kcal/mol | 67.3 °C
74 | GGGCGGCGAAAGCCTCCC (((.(((....))).))) | -21.9 kcal/mol | 61.2 °C
75 | GGGCGGGGAAACCCGTCC ((.((((....)))).)) | -37.3 kcal/mol | 65 °C
76 | GGGCGTGGAAACGCGTCC ((.((.(....).)).)) | -12.9 kcal/mol | 50.7 °C
77 | GGGCTACCGAAAGGTCCC (((..(((....)))))) | -18.8 kcal/mol | 39.4 °C
78 | GGGCTAGAAATAGCCC ((((((....)))))) | -30.3 kcal/mol | 64 °C
79 | GGGCTAGGAAACTAGCTC (.(((((....))))).) | -28.9 kcal/mol | 50.9 °C
80 | GGGCTAGGAAACTGGCTC (.((.((....)).)).) | -20.4 kcal/mol | 40.9 °C
81 | GGGCTCCCGAAAGGGCCC (((..(((....)))))) | -29.5 kcal/mol | 56 °C
82 | GGGCTCCGAAAGGACCCC (((.(((....))).))) | -20.5 kcal/mol | 53.9 °C
83 | GGGCTCGAAAGAGGCCC ((((((....))).))) | -14.3 kcal/mol | 69 °C
84 | GGGCTCGAAAGAGTACCC ((((((....)))..))) | -17.5 kcal/mol | 45 °C
85 | GGGCTCGAAAGAGTCCCC ((((((....)))..))) | -15.8 kcal/mol | 60.3 °C
86 | GGGCTCGGAAACGGGCTC (.((.((....)).)).) | -20.2 kcal/mol | 49.6 °C
87 | GGGCTGACGAAAGTCCCC (((..(((....)))))) | -18.1 kcal/mol | 42.8 °C
88 | GGGCTGCCGAAAGGCCCC (((..(((....)))))) | -16 kcal/mol | 46.2 °C
89 | GGGCTGCGAAAGCACCC (((.(((....)))))) | -21.4 kcal/mol | 57.2 °C
90 | GGGCTGCGAAAGCACCCC (((.(((....))).))) | -18.2 kcal/mol | 57.3 °C
91 | GGGCTGGGAAACCAGTCC ((.((((....)))).)) | -42.5 kcal/mol | 57.3 °C
